# Experiments:
# Cryptococcus neoformans [1] = experiment: Antifungal activity against Cryptococcus neoformans 05-202523 after 24 to 72 hrs by broth microdilution method; format: functional
# In short: (§1)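 Broth microdilution MIC per CLSI M27-A3 (yeasts) or M38-A2 (molds). RPMI 1640 with L-glutamine, without bicarbonate, buffered to pH 7.0 with 0.165 M MOPS. Final test range for the compounds was 0.175–87.5 μM. Incubation at 35°C with visual reading at 24–72 h. MIC was the lowest concentration giving 100% inhibition versus the growth control (azoles 50% or 100%, by organism). Each isolate was run in duplicate in two independent experiments.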
# Aspergillus terreus [2] = experiment: Antifungal activity against Aspergillus terreus 05-202844 after 24 to 72 hrs by broth microdilution method; format: functional; in short: as §1
# Nakaseomyces glabratus [3] = experiment: Antifungal activity against Candida glabrata 04-202345 after 24 to 72 hrs by broth microdilution method; format: functional; in short: as §1
# Aspergillus fumigatus [4] = experiment: Antifungal activity against Aspergillus fumigatus ATCC 204305 after 24 to 72 hrs by broth microdilution method; format: functional; in short: as §1
# Rhizopus arrhizus [5] = experiment: Antifungal activity against Rhizopus oryzae 05-203111 after 24 to 72 hrs by broth microdilution method; format: functional
# In short: (§2)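 Mold isolates subcultured on potato dextrose agar, then tested by CLSI M38-A2 broth microdilution in RPMI 1640 (L-glutamine, no bicarbonate) buffered to pH 7.0 with 0.165 M MOPS. Compounds were dissolved in water and tested at a final 0.175–87.5 μM. Plates were incubated at 35°C. MIC was read visually as the lowest concentration giving 100% inhibition versus the growth control. Each isolate was run in duplicate in two independent experiments.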
# [6] = Antifungal activity against Exophiala jeanselmei 03-200268 after 24 to 72 hrs by broth microdilution method; format: functional; in short: as §1
# Aspergillus terreus [7] = experiment: Antifungal activity against Aspergillus terreus 05-202844 after 48 to 72 hrs; format: functional
# In short: (§3)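 MFC: after the MIC read, 30-μl aliquots from each well without visible growth were plated onto Sabouraud dextrose agar and incubated at 35°C. Reading was at 48–72 h for yeasts and up to 7 days for molds. MFC was the lowest concentration with no colonies.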
# Lichtheimia corymbifera [8] = experiment: Antifungal activity against Absidia corymbifera 04-200170 after 24 to 72 hrs by broth microdilution method; format: functional; in short: as §1
# Cryptococcus neoformans [9] = experiment: Antifungal activity against Cryptococcus neoformans 05-202523 after 48 to 72 hrs; format: functional; in short: as §3
# Aspergillus fumigatus [10] = experiment: Antifungal activity against Aspergillus fumigatus 05-203114 after 48 to 72 hrs; format: functional
# In short: (§4)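 CLSI M38-A2 broth microdilution for molds in RPMI 1640 with L-glutamine and no bicarbonate, buffered with 0.165 M MOPS to pH 7.0. Compounds were dissolved in water and tested at 0.175–87.5 μM final, 35°C, up to 7 days. MIC was read visually as 100% inhibition versus growth control. For MFC, clear wells were plated on SDA and the lowest concentration with no colonies taken. Each isolate was run in duplicate, two independent experiments.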
# Lichtheimia corymbifera [11] = experiment: Antifungal activity against Absidia corymbifera 04-200170 after 48 to 72 hrs; format: functional; in short: as §4
# [12] = system: Cunninghamella bertholletiae; experiment: Antifungal activity against Cunninghamella bertholletiae 99-12187 after 48 to 72 hrs; format: functional; details: in the assay text read “for up to 7 days” for “after 48 to 72 hrs”; in short: as §3
# [13] = Antifungal activity against Paecilomyces lilacinus 05-200601 after 24 to 72 hrs by broth microdilution method; format: functional; details: Purpureocillium lilacinum; in short: as §2
# Cryptococcus neoformans [14] = experiment: Antifungal activity against Cryptococcus neoformans ATCC 90112 after 48 to 72 hrs; format: functional; in short: as §3
# Candida parapsilosis [15] = experiment: Antifungal activity against Candida parapsilosis ATCC 22019 after 24 to 72 hrs by broth microdilution method; format: functional; details: Lodderomyces parapsilosis; in short: as §1
# Candida parapsilosis [16] = experiment: Antifungal activity against Candida parapsilosis 04-202398 after 24 to 72 hrs by broth microdilution method; format: functional; details: Lodderomyces parapsilosis; in short: as §1
# [17] = system: Cunninghamella bertholletiae; experiment: Antifungal activity against Cunninghamella bertholletiae 99-12187 after 24 to 72 hrs by broth microdilution method; format: functional; in short: as §1
# Candida parapsilosis [18] = experiment: Antifungal activity against Candida parapsilosis 04-202398 after 48 to 72 hrs; format: functional; details: Lodderomyces parapsilosis
# In short: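 CLSI M27-A3 broth microdilution for yeasts in RPMI 1640 with L-glutamine and no bicarbonate, buffered with 0.165 M MOPS to pH 7.0. Compounds were dissolved in water and tested at 0.175–87.5 μM final, 35°C. MIC was read visually at 24–72 h as 100% inhibition versus growth control. For MFC, 30 μl from clear wells went onto SDA at 35°C for 48–72 h, reading the lowest concentration without colonies. Duplicates, two independent runs.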
# Aspergillus fumigatus [19] = experiment: Antifungal activity against Aspergillus fumigatus ATCC 204305 after 48 to 72 hrs; format: functional; in short: as §4
# Aspergillus flavus [20] = experiment: Antifungal activity against Aspergillus flavus 05-203758 after 24 to 72 hrs by broth microdilution method; format: functional; in short: as §1
# Aspergillus flavus [21] = experiment: Antifungal activity against Aspergillus flavus ATCC 204304 after 24 to 72 hrs by broth microdilution method; format: functional; in short: as §1
# Candida albicans [22] = experiment: Antifungal activity against Candida albicans ATCC 90028 after 24 to 72 hrs by broth microdilution method; format: functional; in short: as §1
# Candida tropicalis = experiment: Antifungal activity against Candida tropicalis 04-202361 after 24 to 72 hrs by broth microdilution method; format: functional; in short: as §1
# Aspergillus flavus [23] = experiment: Antifungal activity against Aspergillus flavus ATCC 204304 after 48 to 72 hrs; format: functional; in short: as §3
# Fusarium solani [24] = experiment: Antifungal activity against Fusarium solani 04-203102 after 48 to 72 hrs; format: functional
# In short: (§5)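 After the broth microdilution MIC read, suspension from every well without visible growth was plated onto Sabouraud dextrose agar and incubated at 35°C, up to 7 days for molds. MFC was taken as the lowest drug concentration with no colonies.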
# Lomentospora prolificans [25] = experiment: Antifungal activity against Scedosporium prolificans 05-203060 after 24 to 72 hrs by broth microdilution method; format: functional; in short: as §2
# Pichia kudriavzevii [26] = experiment: Antifungal activity against Candida krusei 04-202328 after 24 to 72 hrs by broth microdilution method; format: functional; in short: as §1
# Aspergillus fumigatus [27] = experiment: Antifungal activity against Aspergillus fumigatus 05-203114 after 24 to 72 hrs by broth microdilution method; format: functional; in short: as §1
# Cryptococcus neoformans [28] = experiment: Antifungal activity against Cryptococcus neoformans ATCC 90112 after 24 to 72 hrs by broth microdilution method; format: functional; in short: as §1
# Pichia kudriavzevii [29] = experiment: Antifungal activity against Candida krusei ATCC 6258 after 24 to 72 hrs by broth microdilution method; format: functional; in short: as §1
# [30] = system: Cryptococcus gattii species complex; experiment: Antifungal activity against Cryptococcus gattii 05-200122 after 24 to 72 hrs by broth microdilution method; format: functional, Cryptococcus bacillisporus; in short: as §1
# Fusarium solani [31] = experiment: Antifungal activity against Fusarium solani 04-203102 after 24 to 72 hrs by broth microdilution method; format: functional; in short: as §2
# Scedosporium apiospermum [32] = experiment: Antifungal activity against Scedosporium apiospermum 05-203100 after 24 to 72 hrs by broth microdilution method; format: functional; in short: as §2
# Exophiala spinifera = experiment: Antifungal activity against Exophiala spinifera 03-200803 after 24 to 72 hrs by broth microdilution method; format: functional; in short: as §2
# Candida albicans [33] = experiment: Antifungal activity against Candida albicans ATCC 10231 after 24 to 72 hrs by broth microdilution method; format: functional; in short: as §1
# Lomentospora prolificans [34] = experiment: Antifungal activity against Scedosporium prolificans 05-203060 after 48 to 72 hrs; format: functional; in short: as §4
# Aspergillus flavus [35] = experiment: Antifungal activity against Aspergillus flavus 05-203758 after 48 to 72 hrs; format: functional; in short: as §4
# [36] = Antifungal activity against Paecilomyces lilacinus 05-200601 after 48 to 72 hrs; format: functional; details: Purpureocillium lilacinum; in short: as §4
# Pichia kudriavzevii [37] = experiment: Antifungal activity against Candida krusei […] after 48 to 72 hrs; format: functional; in short: as §3
# Pichia kudriavzevii [38] = experiment: Antifungal activity against Candida krusei ATCC 9258 after 24 to 72 hrs by broth microdilution method; format: functional; in short: as §1
# [39] = Antifungal activity against Exophiala jeanselmei 03-200268 after 48 to 72 hrs; format: functional; in short: as §4
# Scedosporium apiospermum [40] = experiment: Antifungal activity against Scedosporium apiospermum 05-203100 after 48 to 72 hrs; format: functional; details: in the assay text read “for up to 7 days” for “after 48 to 72 hrs”; in short: as §5
# Candida parapsilosis [41] = experiment: Antifungal activity against Candida parapsilosis ATCC 22019 after 48 to 72 hrs; format: functional; details: Lodderomyces parapsilosis; in short: as §3
# Rhizopus arrhizus [42] = experiment: Antifungal activity against Rhizopus oryzae 05-203111 after 48 to 72 hrs; format: functional; in short: as §5
# Nakaseomyces glabratus [43] = experiment: Antifungal activity against Candida glabrata 04-202345 after 48 to 72 hrs; format: functional; in short: as §3
Structure (SMILES),MIC (Cryptococcus neoformans [1]) [µg/mL],MIC (Aspergillus terreus [2]) [µg/mL],MIC (Nakaseomyces glabratus [3]) [µg/mL],MIC (Aspergillus fumigatus [4]) [µg/mL],MIC (Rhizopus arrhizus [5]) [µg/mL],MIC [6] [µg/mL],MIC (Lichtheimia corymbifera [8]) [µg/mL],MIC [13] [µg/mL],MIC (Candida parapsilosis [15]) [µg/mL],MIC (Candida parapsilosis [16]) [µg/mL],MIC [17] [µg/mL],MIC (Aspergillus flavus [20]) [µg/mL],MIC (Aspergillus flavus [21]) [µg/mL],MIC (Candida albicans [22]) [µg/mL],MIC (Candida tropicalis) [µg/mL],MIC (Lomentospora prolificans [25]) [µg/mL],MIC (Pichia kudriavzevii [26]) [µg/mL],MIC (Aspergillus fumigatus [27]) [µg/mL],MIC (Cryptococcus neoformans [28]) [µg/mL],MIC (Pichia kudriavzevii [29]) [µg/mL],other results
CCCCC(CCCC)c1cc[n+](CCCCCCCCCCCC[n+]2ccc(C(CCCC)CCCC)c(C)c2)cc1C.[Cl-].[Cl-],3.7,3.7,1.86,14.9,3.7,3.7,29.8,59.7,1.86,14.9,14.9,59.7,14.9,1.86,1.86,3.7,3.7,14.9,1.86,3.7,MFC (Aspergillus terreus [7]): 14.9 µg/mL; MFC (Cryptococcus neoformans [9]): 7.5 µg/mL; MFC (Aspergillus fumigatus [10]): 59.7 µg/mL; MFC (Lichtheimia corymbifera [11]): 59.7 µg/mL; MFC [12]: 29.8 µg/mL; MFC (Cryptococcus neoformans [14]): 3.7 µg/mL; MFC (Candida parapsilosis [18]): 29.8 µg/mL; MFC (Aspergillus fumigatus [19]): 29.8 µg/mL; MFC (Aspergillus flavus [23]): 59.7 µg/mL; MFC (Fusarium solani [24]): 59.7 µg/mL; MIC [30]: 1.86 µg/mL; MIC (Fusarium solani [31]): 29.8 µg/mL; MIC (Scedosporium apiospermum [32]): 1.86 µg/mL; MIC (Exophiala spinifera): 1.86 µg/mL; MIC (Candida albicans [33]): 1.86 µg/mL
CCCCCc1cc[n+](CCCCCCCCCCCC[n+]2ccc(CCCCC)c(CCCCC)c2)cc1CCCCC.[Cl-].[Cl-],7.5,0.93,0.93,7.5,1.86,1.86,14.9,14.9,1.86,7.5,7.5,14.9,7.5,1.86,1.86,1.86,1.86,7.5,1.86,1.86,MFC (Lomentospora prolificans [34]): 3.7 µg/mL; MFC (Aspergillus terreus [7]): 1.86 µg/mL; MFC (Aspergillus flavus [35]): 29.8 µg/mL; MFC (Aspergillus fumigatus [10]): 14.9 µg/mL; MFC (Lichtheimia corymbifera [11]): 27.8 µg/mL; MFC [36]: 29.8 µg/mL; MFC (Candida parapsilosis [18]): 14.9 µg/mL; MFC (Pichia kudriavzevii [37]): 3.7 µg/mL; MFC (Aspergillus fumigatus [19]): 14.9 µg/mL; MIC (Pichia kudriavzevii [38]): 1.86 µg/mL; MFC (Aspergillus flavus [23]): 14.9 µg/mL; MIC [30]: 1.86 µg/mL; MIC (Fusarium solani [31]): 14.9 µg/mL; MIC (Scedosporium apiospermum [32]): 3.7 µg/mL; MIC (Exophiala spinifera): 1.86 µg/mL; MFC [39]: 3.7 µg/mL; MIC (Candida albicans [33]): 1.86 µg/mL
CC(C)(C)CCc1cc[n+](CCCCCCCCCCCC[n+]2ccc(CCC(C)(C)C)cc2)cc1.[Cl-].[Cl-],25.3,50.7,0.79,> 50.7,6.3,1.58,> 50.7,> 50.7,1.58,50.7,> 50.7,> 50.7,> 50.7,3.2,1.58,1.58,25.3,> 50.7,1.58,25.3,MFC (Scedosporium apiospermum [40]): 12.7 µg/mL; MFC (Lomentospora prolificans [34]): 12.7 µg/mL; MFC (Cryptococcus neoformans [9]): 50.7 µg/mL; MFC (Candida parapsilosis [41]): 3.2 µg/mL; MFC (Rhizopus arrhizus [42]): 25.3 µg/mL; MIC [30]: 1.58 µg/mL; MIC (Fusarium solani [31]): > 50.7 µg/mL; MIC (Scedosporium apiospermum [32]): 6.3 µg/mL; MIC (Exophiala spinifera): 0.79 µg/mL; MFC (Nakaseomyces glabratus [43]): 1.58 µg/mL; MFC [39]: 3.2 µg/mL; MIC (Candida albicans [33]): 3.2 µg/mL

# Reference: ChEMBL document CHEMBL1629527, “In vitro antifungal activities of bis(alkylpyridinium)alkane compounds against pathogenic yeasts and molds” (Antimicrob Agents Chemother, 2010)
